Laboratory results published in ChEMBL document CHEMBL4689842, “EUbOPEN Chemogenomics Library wave 1” (2021).

Assays:
[1] = test system: U2OS; test: Multiplex assay against U2OS; format: toxicity, cell-based; details: human
Procedure, shortened: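 Tubulin, mitochondrial-mass and membrane-permeability phenotypes are per cents of healthy-nucleus cells. Cells were gated by CellPathfinder machine learning into Hoechst high-intensity objects or normal cells, normal cells into healthy, pyknosed or fragmented nuclei, and pyknosed cells into mitotic or apoptotic. Before that, live cells stained at seeding with Hoechst33342, BioTracker Green Microtubule Cytoskeleton Dye, MitoTracker Red and Annexin V Alexa Fluor 680 were imaged on a CQ1 microscope at 37°C and 5% CO2 after compound addition.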

[2] = test system: U2OS; test: Incucyte cell viability with U2OS; format: toxicity, cell-based; details: human, 10 µM, compound concentration 10 uM; further: filed as whole numbers so only -1 and 0 and 1 occur
[3] = 12 h, 1 µM, compound concentration 1 uM, replicate 1
[4] = 12 h, 1 µM, compound concentration 1 uM, replicate 2
[5] = 12 h, 10 µM, compound concentration 10 uM, replicate 1
[6] = 12 h, 10 µM, compound concentration 10 uM, replicate 2
[7] = 24 h, 1 µM, compound concentration 1 uM, replicate 1
[8] = 24 h, 1 µM, compound concentration 1 uM, replicate 2
[9] = 24 h, 10 µM, compound concentration 10 uM, replicate 1
[10] = 24 h, 10 µM, compound concentration 10 uM, replicate 2
[11] = 48 h, 1 µM, compound concentration 1 uM, replicate 1
[12] = 48 h, 1 µM, compound concentration 1 uM, replicate 2
[13] = 48 h, 10 µM, compound concentration 10 uM, replicate 1
[14] = 48 h, 10 µM, compound concentration 10 uM, replicate 2

N#Cc1cccc(C(=O)Nc2cc(-c3ccccc3)nn2-c2ccccc2)c1
Population Apoptotic (%) [1, 3]: 33% | Population Fragmented Nuclei (%) [1, 3]: 14% | Population Healthy Nuclei (%) [1, 3]: 73% | Population Hoechst High Intensity Objects (%) [1, 3]: 9% | Population Membrane Permeable-Phenotype (%) [1, 3]: 2% | Population Mitotic Cells (%) [1, 3]: 66% | Population Normal (%) [1, 3]: 90% | Population Pyknosed Nuclei (%) [1, 3]: 12% | Population Tubulin-Different-Phenotype (%) [1, 3]: 13% | Total Cell Count [1, 3]: 109 | Population Apoptotic (%) [1, 4]: 16% | Population Fragmented Nuclei (%) [1, 4]: 5% | Population Healthy Nuclei (%) [1, 4]: 84% | Population Hoechst High Intensity Objects (%) [1, 4]: 3% | Population Membrane Permeable-Phenotype (%) [1, 4]: 6% | Population Mitochondria Different-Phenotype (%) [1, 4]: 8% | Population Mitotic Cells (%) [1, 4]: 83% | Population Normal (%) [1, 4]: 96% | Population Pyknosed Nuclei (%) [1, 4]: 10% | Population Tubulin-Different-Phenotype (%) [1, 4]: 16% | Total Cell Count [1, 4]: 59 | Population Apoptotic (%) [1, 5]: 50% | Population Fragmented Nuclei (%) [1, 5]: 14% | Population Healthy Nuclei (%) [1, 5]: 69% | Population Hoechst High Intensity Objects (%) [1, 5]: 6% | Population Membrane Permeable-Phenotype (%) [1, 5]: 22% | Population Mitochondria Different-Phenotype (%) [1, 5]: 86% | Population Mitotic Cells (%) [1, 5]: 50% | Population Normal (%) [1, 5]: 93% | Population Pyknosed Nuclei (%) [1, 5]: 15% | Population Tubulin-Different-Phenotype (%) [1, 5]: 100% | Total Cell Count [1, 5]: 121 | Population Apoptotic (%) [1, 6]: 45% | Population Fragmented Nuclei (%) [1, 6]: 9% | Population Healthy Nuclei (%) [1, 6]: 60% | Population Hoechst High Intensity Objects (%) [1, 6]: 9% | Population Membrane Permeable-Phenotype (%) [1, 6]: 15% | Population Mitochondria Different-Phenotype (%) [1, 6]: 84% | Population Mitotic Cells (%) [1, 6]: 55% | Population Normal (%) [1, 6]: 90% | Population Pyknosed Nuclei (%) [1, 6]: 30% | Population Tubulin-Different-Phenotype (%) [1, 6]: 97% | Total Cell Count [1, 6]: 72 | Population Apoptotic (%) [1, 7]: 23% | Population Fragmented Nuclei (%) [1, 7]: 13% | Population Healthy Nuclei (%) [1, 7]: 76% | Population Hoechst High Intensity Objects (%) [1, 7]: 11% | Population Mitochondria Different-Phenotype (%) [1, 7]: 5% | Population Mitotic Cells (%) [1, 7]: 76% | Population Normal (%) [1, 7]: 88% | Population Tubulin-Different-Phenotype (%) [1, 7]: 3% | Total Cell Count [1, 7]: 137 | Population Apoptotic (%) [1, 8]: 14% | Population Fragmented Nuclei (%) [1, 8]: 3% | Population Healthy Nuclei (%) [1, 8]: 86% | Population Hoechst High Intensity Objects (%) [1, 8]: 4% | Population Membrane Permeable-Phenotype (%) [1, 8]: 1% | Population Mitochondria Different-Phenotype (%) [1, 8]: 8% | Population Mitotic Cells (%) [1, 8]: 85% | Population Normal (%) [1, 8]: 95% | Population Pyknosed Nuclei (%) [1, 8]: 10% | Population Tubulin-Different-Phenotype (%) [1, 8]: 7% | Total Cell Count [1, 8]: 68 | Population Apoptotic (%) [1, 9]: 35% | Population Fragmented Nuclei (%) [1, 9]: 19% | Population Healthy Nuclei (%) [1, 9]: 55% | Population Hoechst High Intensity Objects (%) [1, 9]: 8% | Population Membrane Permeable-Phenotype (%) [1, 9]: 33% | Population Mitochondria Different-Phenotype (%) [1, 9]: 78% | Population Mitotic Cells (%) [1, 9]: 64% | Population Normal (%) [1, 9]: 91% | Population Pyknosed Nuclei (%) [1, 9]: 25% | Population Tubulin-Different-Phenotype (%) [1, 9]: 98% | Total Cell Count [1, 9]: 119 | Population Apoptotic (%) [1, 10]: 42% | Population Fragmented Nuclei (%) [1, 10]: 9% | Population Healthy Nuclei (%) [1, 10]: 67% | Population Hoechst High Intensity Objects (%) [1, 10]: 6% | Population Membrane Permeable-Phenotype (%) [1, 10]: 30% | Population Mitochondria Different-Phenotype (%) [1, 10]: 71% | Population Mitotic Cells (%) [1, 10]: 57% | Population Normal (%) [1, 10]: 93% | Population Pyknosed Nuclei (%) [1, 10]: 22% | Population Tubulin-Different-Phenotype (%) [1, 10]: 95% | Total Cell Count [1, 10]: 66 | Population Apoptotic (%) [1, 11]: 38% | Population Fragmented Nuclei (%) [1, 11]: 10% | Population Healthy Nuclei (%) [1, 11]: 82% | Population Hoechst High Intensity Objects (%) [1, 11]: 5% | Population Membrane Permeable-Phenotype (%) [1, 11]: 2% | Population Mitochondria Different-Phenotype (%) [1, 11]: 2% | Population Mitotic Cells (%) [1, 11]: 61% | Population Normal (%) [1, 11]: 94% | Population Pyknosed Nuclei (%) [1, 11]: 7% | Population Tubulin-Different-Phenotype (%) [1, 11]: 4% | Total Cell Count [1, 11]: 190 | Population Apoptotic (%) [1, 12]: 20% | Population Fragmented Nuclei (%) [1, 12]: 3% | Population Healthy Nuclei (%) [1, 12]: 86% | Population Hoechst High Intensity Objects (%) [1, 12]: 4% | Population Membrane Permeable-Phenotype (%) [1, 12]: 4% | Population Mitochondria Different-Phenotype (%) [1, 12]: 13% | Population Mitotic Cells (%) [1, 12]: 80% | Population Normal (%) [1, 12]: 95% | Population Pyknosed Nuclei (%) [1, 12]: 10% | Population Tubulin-Different-Phenotype (%) [1, 12]: 9% | Total Cell Count [1, 12]: 98 | Population Apoptotic (%) [1, 13]: 59% | Population Fragmented Nuclei (%) [1, 13]: 17% | Population Healthy Nuclei (%) [1, 13]: 58% | Population Hoechst High Intensity Objects (%) [1, 13]: 10% | Population Membrane Permeable-Phenotype (%) [1, 13]: 32% | Population Mitochondria Different-Phenotype (%) [1, 13]: 67% | Population Mitotic Cells (%) [1, 13]: 40% | Population Normal (%) [1, 13]: 89% | Population Pyknosed Nuclei (%) [1, 13]: 24% | Population Tubulin-Different-Phenotype (%) [1, 13]: 100% | Total Cell Count [1, 13]: 123 | Population Apoptotic (%) [1, 14]: 55% | Population Fragmented Nuclei (%) [1, 14]: 13% | Population Healthy Nuclei (%) [1, 14]: 60% | Population Hoechst High Intensity Objects (%) [1, 14]: 11% | Population Membrane Permeable-Phenotype (%) [1, 14]: 52% | Population Mitochondria Different-Phenotype (%) [1, 14]: 42% | Population Mitotic Cells (%) [1, 14]: 44% | Population Normal (%) [1, 14]: 88% | Population Pyknosed Nuclei (%) [1, 14]: 26% | Population Tubulin-Different-Phenotype (%) [1, 14]: 97% | Total Cell Count [1, 14]: 78 | Growth Rate ([2]; 0 h, replicate number 2, timepoint 0 hours): 0 | Growth Rate ([2]; 6 h, replicate number 1, timepoint 6 hours): 0 | Growth Rate ([2]; 12 h, replicate number 1, timepoint 12 hours): 0 | Growth Rate ([2]; 12 h, replicate number 2, timepoint 12 hours): 1 | Growth Rate ([2]; 18 h, replicate number 1, timepoint 18 hours): 0 | Growth Rate ([2]; 24 h, replicate number 1, timepoint 24 hours): 0
